{"data": "Experimental data from different studies", "observed": "metabolic stability", "medium": "liver microsomes"}
{"Structure (SMILES)": "CCOC(=O)C1=C(C)N/C(=C/c2cc(CC)n(-c3ccccc3C(F)(F)F)c2CC)C1=O", "system": "mouse", "conditions": "1 µM", "microsomal CLint [µL/min/mg]": 143}
{"Structure (SMILES)": "CCOC(=O)c1c(-c2cccc(Oc3ccccc3)c2)[nH]c2cc(OC)ccc2c1=O", "system": "female CD-1 mouse", "conditions": "19.8 µM, pH 7.4", "microsomal CLint [µL/min/mg]": "> 15"}
{"Structure (SMILES)": "COc1ccc(Nc2nc(-c3ccccn3)nc3ccccc23)cc1", "system": "mouse", "microsomal CLint [µL/min/mg]": 158}
{"Structure (SMILES)": "O=C(Nc1ccnc(C(F)(F)F)c1)Nc1cccc2c1OC(F)(F)O2", "system": "mouse", "microsomal CLint [µL/min/mg]": 92}
{"Structure (SMILES)": "c1ccc(-c2nc(NCc3cccnc3)c3ccccc3n2)nc1", "system": "mouse", "microsomal CLint [µL/min/mg]": 64}
{"Structure (SMILES)": "CCCOc1cccc(-c2[nH]c3cc(OC)ccc3c(=O)c2C(=O)OCC)c1", "system": "female CD-1 mouse", "conditions": "19.8 µM, pH 7.4", "microsomal CLint [µL/min/mg]": "> 15"}
{"Structure (SMILES)": "CCC(F)(F)c1nc2nc(C)cc(Nc3ccc(S(F)(F)(F)(F)F)cc3)n2n1", "system": "mouse", "conditions": "1 µM, pH 7.4", "microsomal CLint [µL/min/mg]": "< 10"}
{"Structure (SMILES)": "CC1=C(C(N)=O)C(=O)/C(=C\\c2cc(C)n(-c3ccccc3C(F)(F)F)c2C)N1", "system": "mouse", "conditions": "1 µM", "microsomal CLint [µL/min/mg]": 93}
{"Structure (SMILES)": "N#CC1CCN(c2nc(-c3ccccn3)nc3ccccc23)CC1", "system": "mouse", "microsomal CLint [µL/min/mg]": 105}
{"Structure (SMILES)": "CCC(F)(F)c1nc2nc(C)cc(Nc3ccc(C(F)(F)F)cc3)n2n1", "system": "mouse", "conditions": "1 µM, pH 7.4", "microsomal CLint [µL/min/mg]": "< 10"}
{"Structure (SMILES)": "COc1cc2[nH]c(-c3cccc(Oc4ccccc4)c3)c(C(=O)OCCCN3CCOCC3)c(=O)c2cc1F", "system": "female CD-1 mouse", "conditions": "19.8 µM, pH 7.4", "microsomal CLint [µL/min/mg]": "> 15"}
{"Structure (SMILES)": "CS(=O)(=O)c1ccc(-c2cnc(N)c(-c3ccc(C(F)(F)F)nc3)c2)cc1", "system": "male CD-1 mouse", "conditions": "1 µM", "microsomal CLint [µL/min/mg]": "< 11.6"}
{"Structure (SMILES)": "Cc1cc(Nc2ccc(C(F)(F)F)cc2)c2ccccc2n1", "system": "mouse", "microsomal CLint [µL/min/mg]": 98}
{"Structure (SMILES)": "c1ccc(C2CCN(c3nc(-c4cnn5cccnc45)nc4ccccc34)C2)nc1 (stereo not shown)", "system": "mouse", "microsomal CLint [µL/min/mg]": 153}
{"Structure (SMILES)": "O=C(C1CCCCC1)N1CC(=O)N2CCc3ccccc3[C@@H]2C1", "system": "mouse", "conditions": "0.1 µM, pH 7.4", "microsomal CLint [µL/min/mg]": "> 1000"}
{"Structure (SMILES)": "FC(F)(F)c1ccccc1-c1nc(N2CCC(c3ccccn3)C2)c2ccccc2n1 (stereo not shown)", "system": "mouse", "microsomal CLint [µL/min/mg]": 688}
{"Structure (SMILES)": "CCOC(=O)c1c(-c2cccc(Cl)c2)[nH]c2cc(OC)c(F)cc2c1=O", "system": "female CD-1 mouse", "conditions": "19.8 µM, pH 7.4", "microsomal CLint [µL/min/mg]": "< 4"}
{"Structure (SMILES)": "c1ccc(CCNc2nc(-c3ccccn3)nc3ccccc23)nc1", "system": "mouse", "microsomal CLint [µL/min/mg]": 336}
{"Structure (SMILES)": "Cc1cc(Nc2ccc(S(F)(F)(F)(F)F)cc2)n2nc(C(F)(F)F)nc2n1", "system": "mouse", "conditions": "1 µM, pH 7.4", "microsomal CLint [µL/min/mg]": "< 10"}
